# Compound activity deposited in PubChem by several laboratories.
# PPC-1+TRAIL kill: compounds killing PPC-1 cancer cells with TRAIL present, primary screen, TRAIL potentiator project, ATPLite luminescence, uHTS; PPC-1 cells + TRAIL, ATPLite viability luminescence; cell killing (% activity), % at 4 µM or 5 µM; 220,000 compounds, 0.41% hits; AID 1443, 2008;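 active = cell killing above 50% in the first pass at 4 µM, then a duplicate retest at 5 µM averaging 50% or more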;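 note: plate controls were cells with TRAIL plus DMSO for no effect and medium-only wells lacking cells for full effect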
# C8 TRAIL sens: viability loss with TRAIL in NB7+C8 cells, primary screen, TRAIL sensitizer project, cell-based, ATPlite luminescence; inhibition (viability loss, TRAIL sensitization), % at 10 µM; 360,000 compounds, 1% hits; AID 624354, 2012;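 active = compounds causing at least 50% loss of cell viability in the single-dose screen, relative to plate controls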
# NF-kB expr up: activators of NF-kB expression in neurons, primary screen, cell-based, HTS; AID 1239, 2008; fold change at 12.5 µM; human neuronal cells, NF-kB reporter expression; active compounds read high; 190,000 compounds, 1.6% hits; in the data active = fold change above about 3.3
# APP 5'UTR act: activators of APP 5'UTR luciferase reporter, primary screen, SH-SY5Y cells. SH-SY5Y APP 5'UTR luciferase reporter, luminescence; zero percent = DMSO vehicle wells. activation, % at 2 µM. 190,000 compounds, 1% hits. AID 1276, 2008;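 active = activation above a set limit, based on mean plus 3 SD of controls, cut at about 140% in these data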
# FLuc act counter: FLuc activators, initial screening, artefact control for FLuc-dependent activation tests, biochemical, ATPlite luminescence; ATPlite luciferase biochemical, 10 min; 0 = ATP-free wells, 1 = DMSO control; Luciferin 4-monooxygenase (Photinus pyralis), P08659; activation factor at 10 µM; 200,000 tested, under 10 active; AID 1027, 2008;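 active = luciferase activation factor, scaled between plate controls, of at least 2 with compound at 10 µM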
# Target sequence (P08659 whole entry, looked up): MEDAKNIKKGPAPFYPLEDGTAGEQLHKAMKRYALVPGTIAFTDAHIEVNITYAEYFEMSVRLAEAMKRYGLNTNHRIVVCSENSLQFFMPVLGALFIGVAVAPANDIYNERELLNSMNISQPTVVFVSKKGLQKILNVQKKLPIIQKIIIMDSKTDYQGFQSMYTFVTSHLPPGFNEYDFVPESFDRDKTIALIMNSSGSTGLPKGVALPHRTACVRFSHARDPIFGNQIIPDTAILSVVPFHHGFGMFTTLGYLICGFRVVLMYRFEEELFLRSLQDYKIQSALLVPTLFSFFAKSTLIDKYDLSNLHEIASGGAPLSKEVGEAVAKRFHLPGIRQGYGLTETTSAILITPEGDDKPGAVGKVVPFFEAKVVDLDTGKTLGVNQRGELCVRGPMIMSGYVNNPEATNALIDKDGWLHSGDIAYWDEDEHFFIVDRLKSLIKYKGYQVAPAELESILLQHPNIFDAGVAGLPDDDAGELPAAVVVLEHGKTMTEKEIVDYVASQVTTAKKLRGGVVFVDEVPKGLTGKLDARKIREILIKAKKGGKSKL
#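 System: cell-free luciferase reagent; medium: PBS as buffer for the ATP substrate; doses: test compounds dosed from 2 mM stocks in 100% DMSO; incubation: 10 min, room temperature; measured by: luminescence from luciferase reaction; read-out: luciferase activation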
# FLuc inhib CS: firefly luciferase enzyme inhibitors, primary screen, artefact control for luciferase-based inhibitor screens, biochemical, luminescence, ATPLite; Luciferin 4-monooxygenase (Photinus pyralis), P08659; 10 min; inhibition, % at 10 µM; 200,000 compounds, 1.5% hits;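 active = inhibition above about 50% when tested at 10 µM, limit read from the data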
# PPC-1 tox: cytotoxicity in PPC-1 cells, confirmation, cytotoxicity control for TRAIL apoptosis potentiator project, cell-based, ATP content luminescence; shares compounds with PPC-1+TRAIL kill; PPC-1 viability, ATPlite luminescence, overnight; cytotoxicity, % at 5 µM; 1,200 compounds, 50% hits;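 active = reconfirmed compounds whose average cytotoxicity reaches 50% or more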;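 note: 0% = DMSO-treated cells and 100% = wells holding medium but no cells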
# * marks the source's active call; other numbers are inactive results; . = not tested or not shown. In the library only some 2.2% were active in any assay of this set; here they are far more common.
SMILES,PPC-1+TRAIL kill,C8 TRAIL sens,NF-kB expr up,APP 5'UTR act,FLuc act counter,FLuc inhib CS,PPC-1 tox
CC(=O)Nc1ccc(CN(C)c2c(C)nc3ccc(C(=O)N4CCN(C(C)=O)CC4)cn23)cc1,.,-3,.,.,.,.,.
CN(C)c1ccc(-c2nc3ccccc3n2C)cc1,88*,82*,2.1,97,0,96*,88*
COc1ccc(-c2nc3cc(NC(=S)NC(=O)Cc4ccccc4)ccc3o2)cc1,-4,16,2.1,69,1,4,.
COC(=O)[C@]12CCCCC=C1N(Cc1ccc3c(c1)OCO3)C(=O)[C@H](CC(=O)NCC13CC4CC(CC(C4)C1)C3)C2,.,-4,.,.,.,.,.
CCc1nc2c(OCCOc3ccc(F)cc3)cccn2c1N(C=O)Cc1ccccc1,.,3,.,.,.,.,.
NC(=O)c1cccc(Nc2nc(C(N)C3CCCCC3)cs2)n1 (stereo not given),.,-3,.,.,.,.,.
CCn1c(-c2ccco2)nc2ccccc21,19,9,1.1,13,0.8,23,19
CSc1ccc(Cn2c(C)c(C(=O)NCc3cccs3)sc2=O)cc1,.,3,.,.,.,.,.
O=C(CSc1nnc(-c2ccccc2)n1-c1ccccc1)c1cccs1,28,22,1,-6,1.1,-6,.
CCOC(=O)c1sc(NC(=O)c2ccc(CC)s2)nc1C,29,26,2.3,29,0.9,12,.
COc1cccc(/C=N/Nc2ncnc(Cl)c2N)c1O,60*,59*,1.6,-78,0.3,68*,.
COc1ccc(OCCCSc2ncccn2)cc1,-1,-9,2,63,1,2,.
O=C(c1ncc[nH]1)c1ccccc1C(=O)N1CCOCC1,6,-15,1.1,-8,1,-1,5
CCNC(=O)C1(C)CCCN(C(=O)c2sc(-c3ccccc3)nc2C)C1 (stereo not given),.,-7,.,.,.,.,.
Cc1ccc(S(=O)(=O)N2CCN(C(=O)N3CCOCC3)C2C(C)C)cc1 (stereo not given),-7,1,1,1,1.1,-5,.
CN1C(=O)SC(Nc2ccccc2)C1=O (stereo not given),10,-6,1.1,12,1.1,-7,.
Fc1ccc(-c2cnn3c(-c4ccncc4)ccnc23)cc1,30,54*,6.4*,199*,0.2,76*,20
CC(C)NC(=O)c1cc(C2CCCCN2C(=O)c2ccc(C#N)cc2)on1 (stereo not given),.,-10,.,.,.,.,.
COc1ccc(/C=C/C(=O)c2c(O)cc(C)oc2=O)c(OC)c1,87*,89*,4.1*,53,0,95*,86*
COc1ccc2nc(N=Nc3ccc(N(C)C)cc3)sc2c1,90*,94*,1.5,113,0.1,95*,90*
Cc1ccc(-c2csc(N/N=C/c3ccco3)n2)cc1,14,1,2.9,25,1,-2,.
O=C(/C=C\Nc1ccccc1Br)c1ccc2c(c1)OCO2,93*,91*,6*,148*,0,97*,94*
CCCCOc1ccc(-c2ncc(C(=O)O)c(C)n2)cc1,5,0,4.3*,165*,1,1,.
C/C(=N\Nc1cccc2cccnc12)c1ccc[nH]1,50,41,1.3,206*,0.1,86*,49
CC(C)=C[C@H]1C[C@H](C)[C@H]2CC[C@H](C)c3c(O[C@@H]4O[C@@H](C)[C@@H](O)[C@@H](O)[C@@H]4O)c(O)c(C)c1c32,.,-8,.,.,.,.,.
SMILES,PPC-1+TRAIL kill,C8 TRAIL sens,NF-kB expr up,APP 5'UTR act,FLuc act counter,FLuc inhib CS,PPC-1 tox
COc1ccc2nc(SCC(C)=O)c(C#N)cc2c1,-4,37,5.8*,138*,0.9,13,2
COC(=O)c1ccc(Nc2nc(C)cc(=O)[nH]2)cc1,3,-4,1.1,11,1,0,15
O=C(COc1cccc2ccccc12)N/N=C/c1ccccc1OCc1ccc(C(=O)O)cc1,.,-2,1.1,2,1,-4,.
NC1=NC[C@H](Cc2ccc(O)cc2)N1CCc1cc(C(F)(F)F)cc(C(F)(F)F)c1,0,1,.,.,.,.,.
O=C(NC1CCCCC1)C(c1cccnc1)N(C(=O)CCl)c1ccccc1Cl (stereo not given),0,15,0.99,-5,1.1,-10,.
COc1cccc(C(=O)N2CCC[C@@H]2C(=O)N2CCC[C@H]2C(=O)NCc2ccncc2)c1,.,-4,.,.,.,.,.
COc1ccc(C(=O)Nn2c(SCC(=O)c3ccccc3)nc3ccccc3c2=O)cc1,29,18,0.73,155*,0.8,24,.
Cc1cc2c(cc1C)-n1nnnc1C(N(Cc1ccccc1)Cc1ccccc1)C(=O)N2 (stereo not given),.,1,.,.,.,.,.
NNC(=O)c1cc2c(s1)CCCCCC2,-6,-15,1.4,-70,1.1,-5,-1
CCN(CC)C(=O)CSc1ncnc2c(-c3cccs3)nsc12,4,11,1.8,13,1,3,4
O=C(Nc1ccccc1NS(=O)(=O)c1ccc(F)cc1)C1CCC1,6,2,1.3,1,1.1,-7,11
CC1=C(C(=O)N2CCCCCC2)CC(CC(=O)NCCCCc2ccccc2)C(=O)N1Cc1ccccc1 (stereo not given),.,-10,.,.,.,.,.
Clc1cccc(/C=N/Nc2nc(Cl)nc3ccccc23)c1,25,20,2.5,.,0.8,22,.
COc1ccc(C(=O)C(=O)N2CCC(Cc3ccccc3)CC2)cc1OC,.,-17,.,.,.,.,.
O=C(Nc1ccc(Cl)c(Cl)c1)c1ccncc1,8,3,1.5,14,1,1,12
C=CCNCc1cccn1-c1sc2c(c1C#N)CCCC2,-3,12,0.8,-2,1,2,8
CSc1ccc(CN2CCC2(C)C(=O)Nc2ccc3c(c2)OCO3)cc1 (stereo not given),.,-5,.,.,.,.,.
COc1ccc(-n2cc(C(=O)c3ccccc3O)cn2)cc1,16,50*,3.9*,236*,0.3,66*,.
CCCCCn1nnnc1C1(C)CCC(=O)N1Cc1ccco1 (stereo not given),.,3,.,.,.,.,.
COc1cc(OC)cc(C2=Cc3ccccc3C(CC(=O)c3ccco3)N2c2ccc(-c3cncnc3)cc2)c1 (stereo not given),.,-3,.,.,.,.,.
